Results: ChEMBL document CHEMBL2321840, “Synthesis and structure-activity relationships of indazole arylsulfonamides as allosteric CC-chemokine receptor 4 (CCR4) antagonists” (J Med Chem, 2013)
Converted amounts (≈) assume the structure as drawn.

Experiments:
[1] = Kinetic solubility of the compound by chemiluminescent nitrogen detection assay; assay type: physicochemical; conditions: read-out: Kinetic_solubility
[2] = target: T1, C-C chemokine receptor type 4 (Homo sapiens, UniProt P51679); assay: Antagonist activity at human recombinant CCR4 receptor expressed in CHO cell membranes by [35S]GTPgammaS binding assay; assay type: functional
T1 sequence (P51679 whole entry): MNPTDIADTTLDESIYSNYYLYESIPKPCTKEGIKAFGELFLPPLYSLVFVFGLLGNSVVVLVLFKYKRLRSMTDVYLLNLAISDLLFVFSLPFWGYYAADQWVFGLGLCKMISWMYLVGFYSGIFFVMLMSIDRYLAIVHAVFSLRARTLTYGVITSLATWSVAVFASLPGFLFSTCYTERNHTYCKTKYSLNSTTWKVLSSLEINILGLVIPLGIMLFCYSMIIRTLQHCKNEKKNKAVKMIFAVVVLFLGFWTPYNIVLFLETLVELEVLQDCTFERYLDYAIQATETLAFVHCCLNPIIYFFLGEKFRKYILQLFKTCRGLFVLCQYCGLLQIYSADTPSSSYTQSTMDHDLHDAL

[3] = Plasma protein binding in human by equilibrium dialysis technique; assay type: ADME, cell-free; conditions: read-out: PPB (converted)
Outline: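 Rapid equilibrium dialysis in CD rat, beagle dog or human plasma, with compound at a nominal 1 μg/mL; n = 3.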

[4] = Volume of distribution at steady state in CD rat at 1 mg/kg, iv and 1 mg/kg, po; assay type: ADME, organism-based; conditions: in vivo, read-out: Vdss
Outline: (§1)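 CD rat pharmacokinetics, with compounds given as solutions in DMSO–PEG200–H₂O (5:45:50); one analogue used a 10:40:50 ratio.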

[5] = Lipophilicity, log D of the compound by chromatographic analysis; assay type: physicochemical
Outline: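 Chromatographic log D measured at pH 7.4.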

[6] = target: T1, C-C chemokine receptor type 4; assay: Antagonist activity at CCR4 receptor in human whole blood assessed as F-actin polymerization after 30 mins by FACS-based flow cytometric analysis; conditions: read-out: pA2 (converted)
in vivo [7] = conditions: CD, rat, iv, 1 mg/kg
in vivo [8] = conditions: CD, rat, iv, 1 mg/kg; remark: listed apart in the source
[9] = Oral bioavailability in CD rat at 1 mg/kg; assay type: ADME, organism-based; conditions: in vivo; outline: as §1
Canis familiaris [10] = species on record: Canis familiaris; conditions: dog, in vivo, iv, 0.5 mg/kg
Canis familiaris [11] = assay: Volume of distribution at steady state in Beagle dog at 0.5 mg/kg, iv; assay type: ADME, organism-based, Canis lupus familiaris; parameters: dose 0.5 mg/kg, route intravenous; conditions: in vivo
[12] = Equilibrium solubility of the compound in fasted-state simulated intestinal fluid at pH 6.5 after 24 hrs by HPLC analysis; assay type: physicochemical
Outline: (§2)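 Solid compound was equilibrated 24 h in the stated medium: water, SGF pH 1.6, FeSSIF pH 6.5, FaSSIF pH 6.5 or saline. Dissolved compound was quantified by HPLC.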

[13] = Equilibrium solubility of the compound in water after 24 hrs by HPLC analysis; assay type: physicochemical; outline: as §2
[14] = Equilibrium solubility of the compound in fed-state simulated intestinal fluid at pH 6.5 after 24 hrs by HPLC analysis; assay type: physicochemical; outline: as §2
[15] = Equilibrium solubility of the compound in simulated gastric fluid at pH 1.6 after 24 hrs by HPLC analysis; assay type: physicochemical; outline: as §2

SMILES | solubility kinetic [1] [µg/mL] | IC50 [2] [µM] | fraction unbound [3] | Vd [4] [L/kg] | chromatographic logD [5] | Kb [6] [µM] | clearance (in vivo [7]) [mL/min/kg] | half-life (in vivo [8]) [h] | bioavailability [9] [%] | t1/2 (Canis familiaris [10]) [h] | Vdss (Canis familiaris [11]) [L/kg] | solubility thermodynamic at 24 h [12] [µg/mL] | solubility thermodynamic at 24 h [13] [µg/mL] | solubility thermodynamic at 24 h [14] [µg/mL] | solubility thermodynamic at 24 h [15] [µg/mL]
COc1cccc2c1c(NS(=O)(=O)c1ccc(Cl)s1)nn2Cc1cccc(CNC(=O)[C@@H]2CCCCN2)c1 | ≥ 220 | 0.0158 | 0.078 | 2.6 | 3.3 | 0.126 | 29 | 3 | < 1 | 0.95 | 11 |  |  |  | 
COc1cc(F)cc2c1c(NS(=O)(=O)c1ccc(Cl)s1)nn2Cc1cccc(CNC(=O)C(C)(C)O)c1 | ≥ 198 | 0.0158 |  | 1.5 | 4.2 | 0.631 | 19 | 1.8 | 90 |  |  | 36 (≈ 63.5 µM) | 32 (≈ 56.4 µM) | 33 (≈ 58.2 µM) | 1 (≈ 1.76 µM)
